What all share (assay type): functional, cell-based
In assay [1] the test system is HCT-8. The assay is described as follows: Cytotoxicity against human HCT8 cells by MTT assay.
For assay [2], the system named is Bel-7402. The assay is described as follows: Cytotoxicity against human Bel7402 cells by MTT assay.
The subject of assay [3] is BGC-823. Nature of the assay: Cytotoxicity against human BGC823 cells by MTT assay.
Assay [4] relates to A549. Nature of the assay: Cytotoxicity against human A549 cells by MTT assay.
Assay [5] deals with A2780. The assay is described as follows: Cytotoxicity against human A2780 cells by MTT assay.
For assay [6], the system named is HepG2. The assay is described as follows: Hepatoprotective activity against N-acetyl-p-aminophenol-induced toxicity in human HepG2 cells at 10 uM after 48 hrs by MTT assay. Summed up: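 HepG2 cells kept in DMEM with 10% fetal calf serum plus penicillin/streptomycin at 37 °C, 5% CO2, passaged with 0.25% trypsin/0.02% EDTA. After seeding and overnight incubation, 10 μM test sample added together with APAP (8 mM final) for 48 h. MTT (0.5 mg/mL) added for 4 h, formazan dissolved in DMSO, absorbance at 570 nm. Bicyclol 10 μM as positive control; mean ± SD, n = 3.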

The structures appear in SMILES notation. Calls of active or inactive are those of the source. The rule behind the calls is not given here.

With `CC(C)[C@]1(O)C(=O)C[C@H](C)[C@@]12CC[C@](C)(O)C(=O)C2`, the IC50 in assay [1], in assay [2], in assay [3], in assay [4] and in assay [5] was more than 10 µM throughout. Moreover, in assay [6], the outcome was Active.
Take `CC1=CCC23OC(C(C)(C)O)(CC12O)C(=O)C=C3C` (racemic): the IC50 in assay [1], in assay [2], in assay [3], in assay [4] and in assay [5] was more than 10 µM each time. The result in assay [6] was Active.
With `CC1=C[C@@H](O)[C@@]2(CC1=O)[C@@H](C(C)C)C(=O)C[C@@H]2C` (relative stereo), the IC50 in assay [1], in assay [2], in assay [3], in assay [4] and in assay [5] was more than 10 µM in each case.
Consider `C[C@@H]1C(=O)CC[C@@H](C)[C@]2(O)C=C(C(C)(C)O)C(=O)[C@@H]12` [CALAMUSIN A], for which the IC50 in assay [1], in assay [2], in assay [3], in assay [4] and in assay [5] was more than 10 µM in each case.
With `C[C@@H]1CC[C@]2(O)O[C@]13C=C(C(C)(C)O)C(=O)[C@H]3[C@@H]2C` [CALAMUSIN B], the IC50 in assay [1], in assay [2], in assay [3], in assay [4] and in assay [5] was more than 10 µM in each case.
Consider `CC1=C[C@H](O)[C@]2(CC1=O)[C@H](C)CC(=O)[C@H]2C(C)C` [CALAMUSIN E], for which the IC50 in assay [1], in assay [2], in assay [3], in assay [4] and in assay [5] was more than 10 µM throughout.
As for `CC(C)=C1C(=O)C[C@@H](C)[C@@]2(O)CC[C@H](C)C(=O)[C@@H]12` [CALAMUSIN G], the IC50 in assay [1], in assay [2], in assay [3], in assay [4] and in assay [5] was more than 10 µM in each case. The outcome in assay [6] was Active.
As for `Cc1ccc(C(C)C)c2c1[C@H](O)C[C@@](C)(O)[C@H]2O` [CALAMUSIN H], the IC50 in assay [1], in assay [2], in assay [3], in assay [4] and in assay [5] was more than 10 µM each time.
Consider `C[C@]1(O)CC[C@H](O)[C@@]2(C)CCC(=O)C=C12` [CALAMUSIN I], for which the IC50 in assay [1], in assay [2], in assay [3], in assay [4] and in assay [5] was more than 10 µM each time. Further, the result in assay [6] was Active.
